Test results reported in ChEMBL document CHEMBL4052618, “Design, synthesis, SAR discussion, in vitro and in vivo evaluation of novel selective EGFR modulator to inhibit L858R/T790M double mutants” (Eur J Med Chem, 2017).

Experiments:
[1] = target: Epidermal growth factor receptor (Homo sapiens, UniProt P00533); assay: Inhibition of human recombinant cytoplasmic GST-tagged EGFR (668 to 1210 residues) expressed in baculovirus using TK-substrate-biotin preincubated for 15 mins followed by substrate addition measured after 60 mins by FRET-based Z'-Lyte assay
[2] = target: Epidermal growth factor receptor (Homo sapiens, UniProt P00533, L858R); assay: Inhibition of human recombinant cytoplasmic GST-tagged EGFR L858R mutant expressed in baculovirus using TK-substrate-biotin preincubated for 15 mins followed by substrate addition measured after 60 mins by FRET-based Z'-Lyte assay
[3] = target: Epidermal growth factor receptor (Homo sapiens, UniProt P00533, L858R/T790M); assay: Inhibition of human recombinant cytoplasmic GST-tagged EGFR T790M/L858R double mutant (668 to 1210 residues) expressed in baculovirus using TK-substrate-biotin preincubated for 15 mins followed by substrate addition measured after 60 mins by FRET-based Z'-Lyte assay
Homo sapiens = species on record: Homo sapiens; assay: Selectivity ratio of IC50 for human recombinant cytoplasmic GST-tagged EGFR (668 to 1210 residues) to IC50 for human recombinant cytoplasmic GST-tagged EGFR T790M/L858R double mutant (668 to 1210 residues)
In short: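 HTRF kinase assay on wild-type EGFR and the T790M/L858R mutant, with TK-substrate-biotin, ATP, 1 mM DTT, 1 mM MnCl2 and 5 mM MgCl2. Serially diluted compounds in 1% DMSO were preincubated with kinase for 15 min. The reaction was started with ATP plus substrate, run 60 min at room temperature, then stopped with Strep-XL665/TK Ab-Cryptate and read after 1 h. Run in duplicate, at least three independent IC50 determinations.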

NCI-H1975 = assay: Antiproliferative activity against human NCI-H1975 cells harboring EGFR L858R/T790M double mutant; format: functional, cell-based
In short: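 A431 was grown in EMEM with 10% FBS; HCC827 and NCI-H1975 were grown in RPMI-1640 with 10% FBS. Cell viability experiments were repeated at least three times.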

[4] = Half life in mouse liver microsomes; format: ADME, microsome
[5] = Half life in rat liver microsomes; format: ADME, microsome
[6] = Half life in dog liver microsomes; format: ADME, Canis lupus familiaris, microsome
[7] = Half life in monkey liver microsomes; format: ADME, Macaca mulatta, microsome; settings: rhesus monkey
[8] = Intrinsic clearance in mouse liver microsomes; format: ADME, microsome; settings: read-out: CLH
[9] = Intrinsic clearance in rat liver microsomes; format: ADME, microsome; settings: read-out: CLH
[10] = Intrinsic clearance in dog liver microsomes; format: ADME, Canis lupus familiaris, microsome; settings: read-out: CLH
[11] = Intrinsic clearance in monkey liver microsomes; format: ADME, Macaca mulatta, microsome; settings: rhesus monkey, read-out: CLH
[12] = Half life in human hepatocytes; format: ADME, cell-based, Hepatocyte
[13] = Half life in rat hepatocytes; format: ADME, cell-based, Hepatocyte
[14] = Intrinsic clearance in rat hepatocytes assessed per million cells; format: ADME, cell-based, Hepatocyte
[15] = Tmax in Sprague-Dawley rat at 10 mg/kg, po administered via gavage by LC-MS/MS analysis; format: ADME, organism-based; settings: in vivo
In short: (§1)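 Male Sprague-Dawley rats (200-240 g) received 1 mg/kg by tail-vein injection in 2% DMSO, 20% PEG400 and 78% buffered saline, or 10 mg/kg by oral gavage in 0.5% methylcellulose. Orbital sinus blood was drawn into heparinized tubes at 2, 5, 15 and 30 min and at 1, 2, 4, 8, 12 and 24 h, then centrifuged. Plasma was measured by LC/MS/MS in SRM mode, with non-compartmental analysis.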

[16] = Cmax in Sprague-Dawley rat at 10 mg/kg, po administered via gavage after 24 hrs by LC-MS/MS analysis; format: ADME, organism-based; set-up: dose 10 mg/kg, route oral; settings: in vivo; in short: as §1
[17] = MRT in Sprague-Dawley rat at 10 mg/kg, po administered via gavage by LC-MS/MS analysis; format: ADME, organism-based; settings: in vivo; in short: as §1
[18] = Oral bioavailability in Sprague-Dawley rat at 10 mg/kg administered via gavage after 24 hrs by LC-MS/MS analysis; format: ADME, organism-based; settings: in vivo; in short: as §1
[19] = Half life in Sprague-Dawley rat at 1 mg/kg, iv by LC-MS/MS analysis; format: ADME, organism-based; settings: in vivo
In short: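 Male Sprague-Dawley rats (200-240 g) were dosed either by tail vein at 1 mg/kg in 2% DMSO/20% PEG400/78% buffered saline or by oral gavage at 10 mg/kg in 0.5% methylcellulose. Blood was drawn by orbital sinus puncture at 2 min to 24 h into heparin, and plasma was analysed by LC/MS/MS in SRM mode. Parameters came from non-compartmental analysis.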

[20] = Clearance in Sprague-Dawley rat at 1 mg/kg, iv after 24 hrs by LC-MS/MS analysis; format: ADME, organism-based; settings: in vivo; in short: as §1
[21] = MRT in Sprague-Dawley rat at 1 mg/kg, iv by LC-MS/MS analysis; format: ADME, organism-based; settings: in vivo; in short: as §1
A-431 = assay: Antiproliferative activity against human A431 cells harboring wild-type EGFR; format: functional, cell-based
HCC827 = assay: Antiproliferative activity against human HCC827 cells harboring EGFR E746-A750 deletion mutant; format: functional, cell-based

Sequence of Epidermal growth factor receptor (Homo sapiens, UniProt P00533) (P00533 whole entry, the tested form may be a part): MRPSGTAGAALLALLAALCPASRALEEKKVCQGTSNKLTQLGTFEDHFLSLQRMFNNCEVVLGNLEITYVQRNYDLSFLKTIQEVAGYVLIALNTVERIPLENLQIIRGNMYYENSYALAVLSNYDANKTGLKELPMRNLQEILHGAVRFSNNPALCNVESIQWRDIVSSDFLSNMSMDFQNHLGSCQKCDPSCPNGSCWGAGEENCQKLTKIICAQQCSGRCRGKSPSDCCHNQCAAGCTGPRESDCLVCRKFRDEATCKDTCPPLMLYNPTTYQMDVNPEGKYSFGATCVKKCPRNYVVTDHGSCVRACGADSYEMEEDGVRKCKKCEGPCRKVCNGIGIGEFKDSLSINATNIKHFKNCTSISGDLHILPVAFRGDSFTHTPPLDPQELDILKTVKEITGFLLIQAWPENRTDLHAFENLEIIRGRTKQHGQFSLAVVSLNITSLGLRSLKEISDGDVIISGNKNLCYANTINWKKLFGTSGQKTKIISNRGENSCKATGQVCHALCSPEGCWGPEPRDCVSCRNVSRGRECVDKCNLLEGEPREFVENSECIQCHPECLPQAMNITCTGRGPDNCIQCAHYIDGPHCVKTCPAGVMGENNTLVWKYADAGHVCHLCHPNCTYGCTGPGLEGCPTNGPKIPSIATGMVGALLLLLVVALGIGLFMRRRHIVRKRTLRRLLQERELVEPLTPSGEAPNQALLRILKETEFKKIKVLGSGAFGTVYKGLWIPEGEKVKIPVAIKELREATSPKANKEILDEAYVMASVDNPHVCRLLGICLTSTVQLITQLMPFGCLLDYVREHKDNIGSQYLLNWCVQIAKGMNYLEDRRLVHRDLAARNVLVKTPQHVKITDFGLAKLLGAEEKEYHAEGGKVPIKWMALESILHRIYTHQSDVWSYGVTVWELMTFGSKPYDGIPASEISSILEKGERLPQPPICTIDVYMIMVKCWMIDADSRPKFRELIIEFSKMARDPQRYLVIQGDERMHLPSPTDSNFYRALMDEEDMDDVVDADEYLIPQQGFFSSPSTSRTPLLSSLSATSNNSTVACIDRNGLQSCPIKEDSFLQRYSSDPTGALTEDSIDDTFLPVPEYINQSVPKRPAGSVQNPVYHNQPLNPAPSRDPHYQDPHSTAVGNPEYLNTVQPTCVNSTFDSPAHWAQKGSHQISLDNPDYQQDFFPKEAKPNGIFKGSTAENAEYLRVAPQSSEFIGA
Sequence of Epidermal growth factor receptor (Homo sapiens, UniProt P00533, L858R/T790M) (P00533 25-1210 T790M/L858R limits assumed): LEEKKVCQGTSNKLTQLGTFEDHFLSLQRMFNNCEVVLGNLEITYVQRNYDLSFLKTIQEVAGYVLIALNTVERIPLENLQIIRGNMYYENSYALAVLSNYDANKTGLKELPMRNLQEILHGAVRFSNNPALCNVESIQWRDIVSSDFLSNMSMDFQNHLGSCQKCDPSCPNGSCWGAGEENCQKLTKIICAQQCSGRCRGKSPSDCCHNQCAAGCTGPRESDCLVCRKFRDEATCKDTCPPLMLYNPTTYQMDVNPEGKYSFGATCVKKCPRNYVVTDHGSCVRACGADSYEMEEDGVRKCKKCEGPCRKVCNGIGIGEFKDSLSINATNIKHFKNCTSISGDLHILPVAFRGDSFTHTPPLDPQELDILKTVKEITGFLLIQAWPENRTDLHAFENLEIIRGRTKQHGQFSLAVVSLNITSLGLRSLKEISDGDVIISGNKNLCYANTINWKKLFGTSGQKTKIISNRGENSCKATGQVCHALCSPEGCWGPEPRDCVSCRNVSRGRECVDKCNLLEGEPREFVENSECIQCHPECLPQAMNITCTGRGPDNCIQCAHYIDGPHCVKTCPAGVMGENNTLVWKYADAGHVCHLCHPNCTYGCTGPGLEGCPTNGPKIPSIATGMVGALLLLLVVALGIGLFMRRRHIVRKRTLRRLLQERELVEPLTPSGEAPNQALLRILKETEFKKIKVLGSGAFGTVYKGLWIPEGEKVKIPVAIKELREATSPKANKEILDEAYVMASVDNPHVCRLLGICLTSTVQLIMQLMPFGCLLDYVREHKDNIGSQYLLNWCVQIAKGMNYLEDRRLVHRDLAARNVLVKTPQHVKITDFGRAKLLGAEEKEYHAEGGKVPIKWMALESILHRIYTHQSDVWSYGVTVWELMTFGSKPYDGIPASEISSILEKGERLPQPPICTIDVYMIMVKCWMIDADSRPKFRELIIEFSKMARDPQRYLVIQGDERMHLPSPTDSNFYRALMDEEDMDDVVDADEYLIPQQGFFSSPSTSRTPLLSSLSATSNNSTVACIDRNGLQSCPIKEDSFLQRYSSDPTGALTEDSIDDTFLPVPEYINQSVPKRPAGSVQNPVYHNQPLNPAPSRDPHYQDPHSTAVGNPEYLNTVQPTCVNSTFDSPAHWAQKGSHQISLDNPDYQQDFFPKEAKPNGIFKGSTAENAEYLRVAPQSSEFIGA
Sequence of Epidermal growth factor receptor (Homo sapiens, UniProt P00533, L858R) (P00533 25-1210 L858R limits assumed): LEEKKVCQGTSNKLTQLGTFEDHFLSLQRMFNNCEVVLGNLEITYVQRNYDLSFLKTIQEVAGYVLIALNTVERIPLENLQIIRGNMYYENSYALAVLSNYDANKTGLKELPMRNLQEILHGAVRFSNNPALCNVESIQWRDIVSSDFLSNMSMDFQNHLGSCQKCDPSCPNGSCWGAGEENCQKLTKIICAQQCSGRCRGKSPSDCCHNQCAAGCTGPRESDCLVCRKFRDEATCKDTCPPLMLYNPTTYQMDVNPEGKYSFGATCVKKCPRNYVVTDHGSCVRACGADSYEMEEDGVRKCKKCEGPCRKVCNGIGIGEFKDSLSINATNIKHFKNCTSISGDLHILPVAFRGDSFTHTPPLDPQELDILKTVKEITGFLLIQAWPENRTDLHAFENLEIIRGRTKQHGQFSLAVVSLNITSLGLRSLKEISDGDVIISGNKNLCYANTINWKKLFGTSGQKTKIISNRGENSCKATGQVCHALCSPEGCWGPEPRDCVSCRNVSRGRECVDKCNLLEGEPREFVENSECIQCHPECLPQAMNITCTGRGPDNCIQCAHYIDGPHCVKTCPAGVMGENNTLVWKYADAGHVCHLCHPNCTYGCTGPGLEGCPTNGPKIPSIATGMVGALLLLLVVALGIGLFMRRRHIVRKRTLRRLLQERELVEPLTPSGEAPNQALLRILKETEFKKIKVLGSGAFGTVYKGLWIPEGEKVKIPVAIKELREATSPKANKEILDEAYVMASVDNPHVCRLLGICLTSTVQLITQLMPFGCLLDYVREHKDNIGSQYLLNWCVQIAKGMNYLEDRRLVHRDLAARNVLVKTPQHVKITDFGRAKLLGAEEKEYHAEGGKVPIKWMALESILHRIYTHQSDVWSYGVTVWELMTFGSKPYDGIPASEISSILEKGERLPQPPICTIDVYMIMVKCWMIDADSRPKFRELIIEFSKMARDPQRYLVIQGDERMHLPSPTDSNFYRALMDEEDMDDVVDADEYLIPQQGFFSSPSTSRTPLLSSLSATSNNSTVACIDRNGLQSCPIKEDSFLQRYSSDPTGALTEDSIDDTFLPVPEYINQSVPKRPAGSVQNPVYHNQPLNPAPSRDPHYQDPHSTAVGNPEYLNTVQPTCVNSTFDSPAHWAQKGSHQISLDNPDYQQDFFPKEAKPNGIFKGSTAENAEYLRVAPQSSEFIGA

## C=CC(=O)Nc1cc(Nc2nccc(-c3cn4c5c(cccc35)CCC4)n2)c(OC)cc1N(C)CCO
[1]; read-out: IC50
  IC50: 838 nM
[2]
  IC50: 192 nM
[3]
  IC50: 34.8 nM
Homo sapiens
  Ratio IC50: 24.1

## C=CC(=O)Nc1cc(Nc2nccc(-c3cn(C)c4ccccc34)n2)c(OC)cc1N(C)CCN(C)C [OSIMERTINIB]
NCI-H1975
  IC50: […]
[4]
  half-life: […]
[5]
  half-life: 1.04 h
[6]
  half-life: 0.35 h
[7]
  half-life: […]
[8]
  CLint scaled: […]
[9]
  CLint scaled: […]
[10]
  CLint scaled: […]
[11]
  CLint scaled: […]
[12]
  half-life: […]
[13]
  half-life: 0.963 h
[14]
  CLH: […]
[15]
  Tmax: […]
[16]
  Cmax: […]
[17]
  MRT: […]
[18]
  bioavailability: […]
[19]
  half-life: […]
[20]
  clearance: […]
[21]
  MRT: […]

## C=CC(=O)Nc1cc(Nc2nccc(-c3cn4c5c(cccc35)CCC4)n2)c(OC)cc1N(C)CCN(C)C(C)=O
[1]; read-out: IC50
  IC50: > 1000 nM
[2]
  IC50: 386 nM
[3]
  IC50: 188 nM
Homo sapiens
  Ratio IC50: > 5.3

## C=CC(=O)Nc1cc(Nc2nccc(-n3ncc4ccccc43)n2)c(OC)cc1N(C)CCN(C)C
[1]
  IC50: Not Active
[2]
  IC50: > 600 nM
[3]
  IC50: > 600 nM

## C=CC(=O)Nc1cc(Nc2cc(-c3cn(C)c4ccccc34)ncn2)c(OC)cc1N(C)CCN(C)C
NCI-H1975
  IC50: 33.8 nM
[1]; read-out: IC50
  IC50: 2.3 nM
[2]
  IC50: 2.2 nM
[3]
  IC50: 1.6 nM
A-431
  IC50: 128 nM
HCC827
  IC50: 16.2 nM

## C=CC(=O)Nc1cc(Nc2nc(OC)cc(-c3cn(C)c4ccccc34)n2)c(OC)cc1N(C)CCN(C)C
NCI-H1975
  IC50: 320 nM
[1]; read-out: IC50
  IC50: 685 nM
[2]
  IC50: 155 nM
[3]
  IC50: 13 nM
A-431
  IC50: > 10000 nM
HCC827
  IC50: 1170 nM

## C=CC(=O)Nc1cc(Nc2ncnc(-c3cn(C)c4ccccc34)c2F)c(OC)cc1N(C)CCN(C)C
[1]; read-out: IC50
  IC50: 32.1 nM
[2]
  IC50: 9.9 nM
[3]
  IC50: 94.8 nM
Homo sapiens
  Ratio IC50: 0.34

## C=CC(=O)Nc1cc(Nc2cc(-c3cn4c5c(cccc35)CCC4)nc(OC)n2)c(OC)cc1N(C)CCN(C)C
[1]; read-out: IC50
  IC50: 543 nM
[2]
  IC50: 181 nM
[3]
  IC50: 22 nM

## C=CC(=O)Nc1cc(Nc2nccc(-c3cn4c5c(cccc35)CCC4)n2)c(OC)cc1N1CC(CCN(C)C)C1
[1]; read-out: IC50
  IC50: 251 nM
[2]
  IC50: 14.5 nM
[3]
  IC50: 11.8 nM
Homo sapiens
  Ratio IC50: 21.3

## C=CC(=O)Nc1cc(Nc2cc(-c3cn(C)c4ccccc34)nc(C)n2)c(OC)cc1N(C)CCN(C)C
[1]; read-out: IC50
  IC50: 192 nM
[2]
  IC50: 46.5 nM
[3]
  IC50: 60.6 nM
Homo sapiens
  Ratio IC50: 3.2

## C=CC(=O)Nc1cc(Nc2nccc(-c3cn4c5c(cccc35)CCC4)n2)c(OC)cc1N1CC(CN(C)C)C1
NCI-H1975
  IC50: 166 nM
[1]; read-out: IC50
  IC50: 202 nM
[2]
  IC50: 11.6 nM
[3]
  IC50: 6.7 nM
A-431
  IC50: 1470 nM
HCC827
  IC50: 290 nM

## C=CC(=O)Nc1cc(Nc2cc(-c3cn(C)c4ccccc34)nc(OC)n2)c(OC)cc1N(C)CCN(C)C
NCI-H1975
  IC50: 210 nM
[1]; read-out: IC50
  IC50: 636 nM
[2]
  IC50: 123 nM
[3]
  IC50: 10.9 nM
A-431
  IC50: > 10000 nM
HCC827
  IC50: 925 nM

## C=CC(=O)Nc1cc(Nc2nccc(-c3cn4c5c(cccc35)CCC4)n2)c(OC)cc1N1CCC(CN(C)C)C1 (stereo unspecified)
NCI-H1975
  IC50: 99.9 nM
[1]; read-out: IC50
  IC50: 8.8 nM
[2]
  IC50: 4 nM
[3]
  IC50: 1.9 nM
A-431
  IC50: 514 nM
HCC827
  IC50: 71.7 nM

## C=CC(=O)Nc1cc(Nc2nccc(-c3cn4c5c(cccc35)CCC4)n2)c(OC)cc1N1CC(N(C)C)C1
NCI-H1975
  IC50: 143 nM
[1]; read-out: IC50
  IC50: 63.9 nM
[2]
  IC50: 13.6 nM
[3]
  IC50: 4.9 nM
A-431
  IC50: 1120 nM
HCC827
  IC50: 98.2 nM

## C=CC(=O)Nc1cc(Nc2nccc(-c3cn4c5c(cccc35)CCC4)n2)c(OC)cc1N1CCNC(=O)C1
[1]
  IC50: Not Active
[2]
  IC50: 428 nM
[3]
  IC50: 1230 nM

## C=CC(=O)Nc1cc(Nc2nccc(-c3cn4c5c(cccc35)CCC4)n2)c(OC)cc1N1CCN(C)CC1
[1]; read-out: IC50
  IC50: 877 nM
[2]
  IC50: 64.3 nM
[3]
  IC50: 55.5 nM
Homo sapiens
  Ratio IC50: 15.8

## C=CC(=O)Nc1cc(Nc2nccc(-c3cn4c5c(cccc35)CCC4)n2)c(OC)cc1N(C)CC(=O)N(C)C
[1]; read-out: IC50
  IC50: > 1000 nM
[2]
  IC50: 498 nM
[3]
  IC50: 278 nM
Homo sapiens
  Ratio IC50: > 3.6

## C=CC(=O)Nc1cc(Nc2ncnc(-c3cn(C)c4ccccc34)c2OC)c(OC)cc1N(C)CCN(C)C
[1]; read-out: IC50
  IC50: 222 nM
[2]
  IC50: 55.5 nM
[3]
  IC50: 212 nM
Homo sapiens
  Ratio IC50: 1

## C=CC(=O)Nc1cc(Nc2cc(-c3cn4c5c(cccc35)CCC4)ncn2)c(OC)cc1N(C)CCN(C)C
NCI-H1975
  IC50: 37.8 nM
[1]; read-out: IC50
  IC50: 3.1 nM
[2]
  IC50: 1.2 nM
[3]
  IC50: 2.6 nM
A-431
  IC50: 122 nM
HCC827
  IC50: 24.3 nM

## C=CC(=O)Nc1cc(Nc2nccc(-n3cc(C)c4ccccc43)n2)c(OC)cc1N(C)CCN(C)C
[1]; read-out: IC50
  IC50: 715 nM
[2]
  IC50: 186 nM
[3]
  IC50: 287 nM
Homo sapiens
  Ratio IC50: 2.5
